Screening results deposited in PubChem by Broad Institute.
Rows were chosen to be rich in hits. Some 2.4% of all compounds tested hit in one or more screens of this group.
Ecoli rRNA inh – inhibits bacterial ribosomal RNA function over humanized ribosomes. E. coli WT GFP vs humanized-ribosome RFP mutants, fluorescence, 24 h; stronger effect = lower value; DMSO median 0, no signal -100. GFP signal change (wild-type ribosome), % (concentration not given with the values). hit rate 1.6% among 350,000;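 active = significant combined selectivity score with lowered wild-type GFP, culture density cut under 30%, mutant RFP and density less affected; inactive = any of these conditions unmet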
LGR2 antag – inhibitors of bursicon-induced Drosophila LGR2 receptor cAMP signaling. hit rate 0.35% among 380,000. inhibition, % at 9.99 µM. HEK293 LGR2, CRE-luciferase, bursicon-stimulated, 4 h;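 active = drop in luminescence signal, shown as inhibition above about 50% in the replicate tests, limit read from the data, passing the limit was not always enough; inconclusive = probably only some replicates passing the limit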;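 note: agonist challenge used bursicon conditioned medium at about half maximal strength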
EWS-Fli inh – inhibitors of EWS/Fli oncoprotein transcriptional activity. AID 651661. A673 NR0B1-luciferase reporter, viability-normalised. inhibition, % at 12.6 µM. hit rate 0.67% among 350,000;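 active = mean inhibition of at least 50% after viability correction, with every replicate also passing that limit; inconclusive = mean reaches 50% but only one of two replicates passes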;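 note: firefly luciferase signal divided by Alamar Blue viability fluorescence both relative to DMSO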
E-selectin induc – induces E-selectin expression in human endothelial cells. AID 686992. hit rate 0.37% among 260,000. HUVEC E-selectin immunofluorescence imaging; normalized: neutral wells 0, TNF-alpha wells 100. P16581. activation, % at 7.58 µM;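 active = mean E-selectin-positive cell signal at least 10% of the positive control, reached in at least 60% of replicates, without over 20% cell loss; inconclusive = no rule given, readout overlaps actives, possibly toxicity-flagged; inactive = the rest, including those meeting only one limit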
Target sequence (P16581 whole entry, looked up): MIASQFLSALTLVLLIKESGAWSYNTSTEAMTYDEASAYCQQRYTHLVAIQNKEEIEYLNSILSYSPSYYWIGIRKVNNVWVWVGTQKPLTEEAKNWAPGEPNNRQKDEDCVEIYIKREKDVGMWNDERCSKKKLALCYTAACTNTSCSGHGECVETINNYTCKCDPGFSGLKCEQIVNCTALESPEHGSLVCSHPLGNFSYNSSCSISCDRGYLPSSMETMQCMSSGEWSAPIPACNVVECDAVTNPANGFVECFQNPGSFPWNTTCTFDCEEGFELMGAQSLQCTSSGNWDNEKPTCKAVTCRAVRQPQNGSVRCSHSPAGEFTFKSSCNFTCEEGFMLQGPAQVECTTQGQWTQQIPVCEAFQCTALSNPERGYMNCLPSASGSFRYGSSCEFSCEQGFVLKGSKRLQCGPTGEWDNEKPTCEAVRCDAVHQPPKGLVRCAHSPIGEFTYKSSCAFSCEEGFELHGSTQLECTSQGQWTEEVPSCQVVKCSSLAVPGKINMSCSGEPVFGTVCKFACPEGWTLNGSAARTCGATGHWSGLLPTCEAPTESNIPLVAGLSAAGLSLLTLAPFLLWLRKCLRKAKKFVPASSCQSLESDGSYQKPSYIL
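System: HUVEC, human umbilical vein endothelial cells; quantity: 3,000 cells/well; buffer or medium: EGM-2 medium, gelatin-coated wells; dosing: single-point compound dose; detection: immunofluorescence imaging; evaluation: % PE-positive cells; benchmarks: TNF-alpha, DMSO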
A number is an active result; . = inactive; ? = inconclusive; / = not tested or not shown; ! = not active in a repeat.

SMILES	Ecoli rRNA inh	LGR2 antag	EWS-Fli inh	E-selectin induc
O=C1OC[C@H]2CCCN2C(=O)[C@@H](CC(=O)N(CCO)Cc2ccccc2)C/C=C\C[C@H]1Cc1ccc(F)cc1	.	.	.	.
O=S(=O)(NCc1cccnc1)c1ccc(Cl)c2ccccc12	.	.	.	27
NCCCNc1nc(N)c([N+](=O)[O-])c(NC2CCCCC2)n1	.	54.4	.	.
COc1ccc(CN(C)C[C@@H]2OCCCC[C@H](C)Oc3ccc(NS(=O)(=O)c4ccccc4)cc3C(=O)N([C@H](C)CO)C[C@@H]2C)cc1	.	.	.	.
Cc1ccc(NCC(=O)N2CCN(S(=O)(=O)c3ccccc3)CC2)cc1F	.	.	.	32
Cc1ccc(NC(=O)CN(C)CC(=O)Nc2ccccc2Oc2ccccc2)cc1	-34.8	.	.	.
COc1cc(NC(=O)c2cccc3c2C(=O)N(C2CCCCC2)C3)cc(OC)c1OC	-41	.	.	/
O=C(N/N=C/c1ccco1)c1cc(-c2ccc(Cl)s2)[nH]n1	-26	.	.	/
O=C(C1CCCC1)N1[C@H](CO)[C@H]2c3ccccc3N(S(=O)(=O)c3ccc(F)cc3)C[C@H]21	.	.	.	.
Cc1n(Cc2ccccc2)c2ccccc2[n+]1Cc1ccccc1	-34	.	.	/
C[C@H](CO)N1C[C@H](C)[C@@H](CN(C)C(=O)Nc2ccc(F)cc2)Oc2ccc(NC(=O)Cc3cn(C)c4ccccc34)cc2CC1=O	.	.	.	.
COc1ccc(CN(C)C[C@H]2Oc3ccc(NC(=O)Nc4ccc(F)cc4)cc3CC(=O)N([C@H](C)CO)C[C@H]2C)cc1	.	.	.	.
CCCNC(=O)[C@@H]1[C@@H](CO)[C@@H]2Cn3c(ccc(-c4ccccc4)c3=O)[C@H]1N2C(=O)C1CC1	.	.	.	.
CN(C)C(CNC(=O)c1cc(S(=O)(=O)N2CCOCC2)ccc1Cl)c1cccs1 (stereo not given)	.	.	.	.
COc1ccc(N(C(=O)c2ccncc2)S(=O)(=O)c2ccc3c4c(cccc24)C(=O)N3C)cc1	.	71.8	.	/
O=C(C1CC1)N1[C@H](CO)[C@H]2c3ccccc3N(S(=O)(=O)c3ccccc3)C[C@H]21	.	.	.	.
CC=Cc1ccc2n(c1=O)C[C@@H]1[C@@H](CO)[C@H](C(=O)NCc3ccccc3F)N(CCC)[C@H]21 (mixture of isomers)	.	.	.	.
CN(C(=O)COC(=O)c1nc(Cl)c(Cl)c(Cl)c1Cl)C1CCS(=O)(=O)C1 (stereo not given)	.	102.9	.	/
NC(=O)C1CCN(C(=O)c2ccc(Cl)c(S(=O)(=O)N3CCc4ccccc43)c2)CC1	.	.	.	.
COC(=O)c1cc(NC(=O)CN(c2ccccc2OC)S(=O)(=O)c2ccccc2)ccc1Cl	-21	.	/	/
COc1cccc2c(Cl)c(CC=C(Cl)Cl)c(C)nc12	.	.	.	.
CCCCCN=Cc1c(C)[nH]n(-c2nc3ccccc3s2)c1=O	.	60	/	/
Cc1noc(C)c1S(=O)(=O)Nc1ccc2c(c1)C(=O)N([C@H](C)CO)C[C@H](C)[C@@H](CN(C)Cc1ccccc1)OCCCC[C@H](C)O2	.	.	.	.
CCOc1ccc(CN(C)CC(=O)Nc2cccc3ccccc23)cc1OC	-24	.	.	.
COc1cccc(NC(=O)c2ccc(OC(F)(F)F)cc2)c1	.	.	.	42
SMILES	Ecoli rRNA inh	LGR2 antag	EWS-Fli inh	E-selectin induc
COc1ccccc1S(=O)(=O)Nc1cc(S(=O)(=O)N2CCCCC2)ccc1N1CCOCC1	-28	.	.	.
COC(=O)C(Cc1ccc(O)cc1)NC(=O)C12CC3CC(CC(C3)C1)C2 (stereo not given)	.	.	.	/
COc1ccc(OC(=O)N(C)C[C@H]2OCc3ccccc3-c3ccccc3C(=O)N([C@@H](C)CO)C[C@@H]2C)cc1	.	/	/	/
CCC(O)(c1ccc(OC)cc1)C(CN1CCOCC1)c1ccccc1 (stereo not given)	.	.	.	.
CN(C)CCNc1ccc(CO)c2oc3ccc(O)cc3c(=O)c12	.	.	55	.
O=C(Nc1ccccn1)c1onc2c1CCCC2	/	79	/	/
COCC#Cc1ccc(CC[C@H]2O[C@H]3CC[C@H](CO)O[C@H]3C[C@@H]2n2cc(C(C)(C)O)nn2)cc1	/	/	.	/
Cc1ccc(Oc2ccc(-c3nc(N)nc(N)n3)cc2)cc1C	/	.	/	/
C[C@H]1CCCCO[C@@H](CN(C)S(=O)(=O)c2cn(C)cn2)[C@@H](C)CN([C@@H](C)CO)C(=O)c2cc(NC(=O)CCC(F)(F)F)ccc2O1	.	.	.	.
Cc1ccc(Sc2nc(C)c([N+](=O)[O-])c(C)c2C#N)cc1	.	.	.	/
COc1ccc(S(=O)(=O)Nc2ccc3c(c2)CC(=O)N([C@H](C)CO)C[C@@H](C)[C@H](CN(C)C(=O)Nc2ccccc2)O3)cc1	.	.	.	.
COCc1cn(CC[C@@H]2CC[C@@H](NC(=O)Nc3ccc(Cl)cc3)[C@H](CO)O2)nn1	.	.	.	.
COc1ccc(CN2CC3(CCN(C(=O)C4CCC4)CC3)c3c(n(C)c4cc(OC)ccc34)[C@H]2CO)cc1	.	/	/	/
BrC(/C=N/N1CCN(Cc2ccccc2)CC1)=C/c1ccccc1	-42	.	.	.
O=C(NC(=S)N1CCCCC1)c1cccs1	/	.	/	/
O=C(Nc1ccc(F)cc1)N[C@H]1CC[C@H](CCNS(=O)(=O)c2cccc(Cl)c2)O[C@@H]1CO	-17.4!	.	.	.
COc1cccc(/C=N/NC(=S)Nc2cccc(S(=O)(=O)N(C)C)c2)c1	-18	.	.	/
O=C(/C=C/c1cccnc1)/C=C/c1cccnc1	.	.	73	.
COc1ccc(-c2c(-c3ccccc3)c(C(=O)C(=O)NCCCN(C)C)n3ccc4cc(OC)c(OC)cc4c23)cc1OC	.	.	86	.
O=C(NCCN1CCCC1)[C@@H]1[C@@H](CO)[C@@H]2Cn3c(cccc3=O)[C@H]1N2C(=O)c1ccccc1	.	.	.	.
CCONc1ncnc2nonc12	.	.	.	.
O=C(NCCc1c[nH]c2ccccc12)OCCCCOC(=O)NCCc1c[nH]c2ccccc12	.	84	.	/
CC(C)CC(=O)Nc1ncc([N+](=O)[O-])s1	/	/	.	.
CC(=O)N1[C@@H](CO)[C@H](c2ccccc2)C12CN(C(=O)c1ccc3c(c1)OCO3)C2	.	.	.	.
O=C(Nc1nc2cc3c(cc2s1)OCCO3)C1=COCCO1	.	100	89	/
SMILES	Ecoli rRNA inh	LGR2 antag	EWS-Fli inh	E-selectin induc
Cc1ccc(N/C(N)=N/c2nc3c(c(=O)[nH]2)CCCC3)c(C)c1	/	.	/	/
COc1ccc(CN(C)C[C@H]2OCCCC[C@H](C)Oc3ccc(NC(=O)Nc4ccc(C(F)(F)F)cc4)cc3C(=O)N([C@@H](C)CO)C[C@H]2C)cc1	.	/	67.3	/
COc1ccc(C(=O)Nc2cccc(OC)c2)cc1	.	.	.	/
COc1ccccc1NC(=O)CSCc1ccc([N+](=O)[O-])cc1	/	.	/	/
COc1ccc(CNc2nc(SCC(=O)NCc3ccco3)nc3ccccc23)cc1	-31	.	.	/
CCOC(=O)CNC(=O)CSc1nnc(NC(=O)c2ccc(C)cc2)s1	.	73	.	.
O=C(NNC(=O)c1cnccn1)c1ccc(Cl)cc1	-39.1	.	.	.
CCOc1cccc(/C=C/c2ccc3cccc(O)c3n2)c1OC	-37	.	.	.
